Converted amounts (≈) assume the structure as drawn.
Columns and labels:
Aspergillus niger [1] = experiment: Antimicrobial activity against Aspergillus niger MTCC 292 at 500 ug/ml after 24 hrs by cup plate method; type: functional; details: MTCC 292, 24 h, read-out: DIZ
Candida albicans [2] = experiment: Antimicrobial activity against Candida albicans MTCC 227 at 500 ug/ml after 24 hrs by cup plate method; type: functional; details: MTCC 227, 24 h, read-out: DIZ
Mus musculus [3] = experiment: Acute toxicity in Swiss albino mouse assessed as mortality up to 1500 mg/kg, po; type: organism-based; parameters: dose 1500 mg/kg, route oral; details: in vivo
Method in brief: (§1)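 Swiss albino mice (6–8 weeks, 25–30 g) were dosed orally at 500, 1000 or 1500 mg/kg, following OECD guidelines. Body weight, food and water intake, behavioural patterns and mortality were recorded and compared with a control group.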

Mus musculus [4] = experiment: Acute toxicity in Swiss albino mouse assessed as gross behavioral changes up to 1500 mg/kg, po; type: organism-based; parameters: dose 1500 mg/kg, route oral; details: in vivo; method in brief: as §1
Rattus norvegicus = experiment: Antiinflammatory activity in Wister rat assessed as inhibition of carrageenan-induced paw edema at 100 mg/kg, po administered 1 hr before carrageenan challenge measured after 3 hrs by plethysmograph analysis; type: functional
Method in brief: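 Rats of either sex, 150–220 g, food withheld 4 h. Compound or diclofenac sodium 100 mg/kg p.o., or 0.5% sodium CMC at 10 ml/kg as vehicle control, given 1 h before 0.05 ml of 1% carrageenan subplantar into the right hind paw. Paw volume read by water-displacement plethysmograph at 0, 30, 60, 120 and 180 min. % edema inhibition = 100(1−Vt/Vc); n=5, control n=6; ANOVA/Dunnett.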

Mus musculus [5] = experiment: Analgesic activity in Swiss albino mouse assessed as inhibition of acetic acid-induced writhing response at 100 mg/kg, po administered 1 hr before acetic acid challenge after 5 mins; type: functional
Bacillus subtilis [6] = experiment: Antimicrobial activity against Bacillus subtilis MTCC 441 at 0.02 ml of 1 mg/ml after 24 hrs by cup plate method; type: functional; details: MTCC 441, 24 h, read-out: DIZ
Method in brief: (§2)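 Cup-plate diffusion on Mueller-Hinton/nutrient agar swab-streaked with suspension, 6 mm cups bored. Each compound at 1 mg/ml in DMSO, 0.02 ml per cup; DMSO as solvent control. Amoxicillin for bacteria and fluconazole for fungi at 200 and 500 respectively as references. Incubation 37 °C for 24 h. Inhibition zone diameter in mm, triplicate, mean ± SD.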

Staphylococcus aureus [7] = experiment: Antimicrobial activity against Staphylococcus aureus MTCC 96 at 0.02 ml of 1 mg/ml after 24 hrs by cup plate method; type: functional; details: MTCC 96, 24 h, read-out: DIZ; method in brief: as §2
Pseudomonas aeruginosa [8] = experiment: Antimicrobial activity against Pseudomonas aeruginosa MTCC 1688 at 0.02 ml of 1 mg/ml after 24 hrs by cup plate method; type: functional; details: MTCC 1688, 24 h, read-out: DIZ; method in brief: as §2
Escherichia coli [9] = experiment: Antimicrobial activity against Escherichia coli ESS 2231 at 0.02 ml of 1 mg/ml after 24 hrs by cup plate method; type: functional; details: ESS 2231, 24 h, read-out: DIZ; method in brief: as §2
Aspergillus niger [10] = experiment: Antimicrobial activity against Aspergillus niger MTCC 292 at 0.02 ml of 1 mg/ml after 24 hrs by cup plate method; type: functional; details: MTCC 292, 24 h, read-out: DIZ; method in brief: as §2
Candida albicans [11] = experiment: Antimicrobial activity against Candida albicans MTCC 227 at 0.02 ml of 1 mg/ml after 24 hrs by cup plate method; type: functional; details: MTCC 227, 24 h, read-out: DIZ; method in brief: as §2
[12] = Cytotoxicity against brine shrimps larvae assessed as mortality after 24 hrs; type: organism-based; details: artemia, in vivo; read-out: ED50
Method in brief: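 Shrimp eggs were hatched in filtered artificial sea water (38 g sea salt/L) in a divided tank. Larvae were exposed in vials at several concentrations under a lamp, and survivors were counted 24 h later. ED50 and 95% confidence intervals were derived from % larvae surviving by Finney probit analysis.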

[13] = test system: Radical scavenging activity; experiment: Antioxidant activity assessed as DPPH radical scavenging activity after 20 to 30 mins; type: functional
Method in brief: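 Test solution (2 ml at 25, 50, 75, 100, 125) mixed with 2 ml ethanolic DPPH, held in the dark at ambient temperature 20–30 min, then A517 read against an ethanol blank. Tocopherol used as standard. % scavenging = (Acontrol−Atest)/Acontrol×100, run in triplicate. IC50 read graphically from the % scavenging versus concentration plot.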

[14] = Antioxidant activity assessed as hydroxyl radical scavenging activity after 15 mins; type: functional
Method in brief: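 Deoxyribose degradation mix: 2-deoxy-2-ribose 2.8 mM, KH2PO4–KOH 20 mM pH 7.4, FeCl3, EDTA, H2O2 1.0 mM, ascorbic acid, plus compound in methanol. Incubated 1 h at 37 °C. A 0.5 ml aliquot taken with 1 ml 2.8% TCA and 1 ml 1% TBA, heated 90 °C for 15 min, cooled, A532 read. % inhibition against blank.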

Brain = experiment: Antioxidant activity against lipid peroxidation in Wister rat brain homogenates assessed as thiobarbituric acid reactive substance formation after 30 mins by spectrophotometer analysis; type: functional, tissue-based; details: 0.5 h
Method in brief: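 Whole brain minus cerebellum from overnight-fasted rats of either sex, 200–220 g. Homogenized 10% w/v in 0.15 M KCl and spun at 800 rpm for 10 min. Reaction incubated 37 °C for 30 min, then TBA:TCA (1:1) and BHT added, heated 80 °C for 20 min, cooled, centrifuged, A532 read.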

[15] = Antioxidant activity assessed as trolox equivalents of cupric reducing antioxidant capacity after 30 mins; type: functional
Method in brief: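 Mix of 1 ml CuCl2 (10 mM), 1 ml ethanolic neocuproine (7.5 mM), 1 ml ammonium acetate buffer (pH 7.0, 1 M), 1 ml compound or standard solution and 0.1 ml water, total 4.1 ml. A450 read after 30 min against reagent blank. TEAC = ε test/ε Trolox.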

Bacillus subtilis [16] = experiment: Antimicrobial activity against Bacillus subtilis MTCC 441 at 200 ug/ml after 24 hrs by cup plate method; type: functional; details: MTCC 441, 24 h, read-out: DIZ
Staphylococcus aureus [17] = experiment: Antimicrobial activity against Staphylococcus aureus MTCC 96 at 200 ug/ml after 24 hrs by cup plate method; type: functional; details: MTCC 96, 24 h, read-out: DIZ
Pseudomonas aeruginosa [18] = experiment: Antimicrobial activity against Pseudomonas aeruginosa MTCC 1688 at 200 ug/ml after 24 hrs by cup plate method; type: functional; details: MTCC 1688, 24 h, read-out: DIZ
Escherichia coli [19] = experiment: Antimicrobial activity against Escherichia coli ESS 2231 at 200 ug/ml after 24 hrs by cup plate method; type: functional; details: ESS 2231, 24 h, read-out: DIZ

| SMILES | Activity (Mus musculus [3]) | Activity (Mus musculus [4]) | inhibition in vivo at 100 mg/kg (Rattus norvegicus) | inhibition in vivo at 100 mg/kg (Mus musculus [5]) | zone of inhibition at 1000 µg/mL (Bacillus subtilis [6]) | zone of inhibition at 1000 µg/mL (Staphylococcus aureus [7]) | zone of inhibition at 1000 µg/mL (Pseudomonas aeruginosa [8]) | zone of inhibition at 1000 µg/mL (Escherichia coli [9]) | zone of inhibition at 1000 µg/mL (Aspergillus niger [10]) | zone of inhibition at 1000 µg/mL (Candida albicans [11]) | LC50 at 24 h [12] | IC50 [13] | IC50 [14] | IC50 (Brain) | TEAC (Trolox equivalents) [15] | other results |
| --- | --- | --- | --- | --- | --- | --- | --- | --- | --- | --- | --- | --- | --- | --- | --- | --- |
| OC(Cn1cncn1)(Cn1cncn1)c1ccc(F)cc1F [FLUCONAZOLE] | – | – | – | – | – | – | – | – | – | – | – | – | – | – | – | zone of inhibition at 500 µg/mL (Aspergillus niger [1]): 24 mm; zone of inhibition at 500 µg/mL (Candida albicans [2]): 23.2 mm |
| O=C(NC(CS)C(=O)N(C(=O)NC1CCCCC1)C1CCCCC1)/C(=C\c1ccc(Cl)cc1)NC(=O)c1ccccc1 (stereo unspecified) | Non-toxic | Non-toxic | 22.8% | 40.8% | 18.4 mm | 16.5 mm | 17.4 mm | 18.3 mm | 21.2 mm | 13.5 mm | 10 mg/L (≈ 16.4 µM) | 57.1 µM | 66.3 µM | 60.7 µM | 2.65 | – |
| O=C(NC(CS)C(=O)N(C(=O)NC1CCCCC1)C1CCCCC1)/C(=C\c1ccc(O)cc1)NC(=O)c1ccccc1 (stereo unspecified) | Non-toxic | Non-toxic | 41.3% | 43.2% | 24.4 mm | 24.8 mm | 20.7 mm | 23.5 mm | 24.5 mm | 26.6 mm | 4.38 mg/L (≈ 7.39 µM) | 47.2 µM | 54 µM | 54.4 µM | 3.91 | – |
| O=C(NC(CS)C(=O)N(C(=O)NC1CCCCC1)C1CCCCC1)/C(=C\c1ccccc1)NC(=O)c1ccccc1 (stereo unspecified) | Non-toxic | Non-toxic | 43.4% | 56.8% | 23.2 mm | 24.4 mm | 20.6 mm | 25.8 mm | 18.3 mm | 17.4 mm | 3.53 mg/L (≈ 6.12 µM) | 44.4 µM | 64.4 µM | 59.5 µM | 3.84 | – |
| CC1(C)S[C@@H]2[C@H](NC(=O)[C@H](N)c3ccc(O)cc3)C(=O)N2[C@H]1C(=O)O [AMOXICILLIN] | – | – | – | – | – | – | – | – | – | – | – | – | – | – | – | zone of inhibition at 200 µg/mL (Bacillus subtilis [16]): 21.2 mm; zone of inhibition at 200 µg/mL (Staphylococcus aureus [17]): 22 mm; zone of inhibition at 200 µg/mL (Pseudomonas aeruginosa [18]): 21.4 mm; zone of inhibition at 200 µg/mL (Escherichia coli [19]): 22.6 mm |
| O=C(NCC(=O)N(C(=O)NC1CCCCC1)C1CCCCC1)/C(=C\c1ccc(O)cc1)NC(=O)c1ccccc1 | Non-toxic | Non-toxic | 31.5% | 27.6% | 22.4 mm | 13.4 mm | 18.5 mm | 19.8 mm | 12.4 mm | 13.2 mm | 9.1 mg/L (≈ 16.6 µM) | 51 µM | 74.7 µM | 65.6 µM | 2.91 | – |

— ChEMBL document CHEMBL3232756, “Synthesis and biological evaluation of N-dehydrodipeptidyl-N,N'-dicyclohexylurea analogs” (Eur J Med Chem, 2014)
